Data published in ChEMBL document CHEMBL2010650, “Synthetic N-alkylated iminosugars as new potential immunosuppressive agents” (ACS Med Chem Lett, 2011).
The source made the active and inactive calls. The rule behind the calls is not given here.

How the values were obtained:
[1] = Immunosuppressive activity in BALB/c mouse splenocytes assessed as inhibition of concanavalin-A-induced cell proliferation at 30 uM after 48 hrs by MTT assay; type: functional; details: Splenocyte
Outline: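 Mouse splenocytes stimulated with Con A at 2.5 μg/mL, incubated with compound at 37 °C, 5% CO₂ for 48 h. Proliferation read by MTT assay. Con A-treated cells serve as control, CsA (1 μM) as positive control. Inhibition is expressed relative to control, as means ± SEM.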

Splenocyte [2] = assay: Immunosuppressive activity in BALB/c mouse splenocytes assessed as reduction in concanavalin-A-induced IL4 production at 30 uM after 48 hrs by ELISA; type: functional; design: scale not given: the % may be the effect or the level left
Outline: (§1)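 Splenocytes induced with 2.5 μg/mL Con A, co-incubated with compound 48 h at 37 °C, 5% CO₂. Culture supernatant assayed for IFN-γ or IL-4 by mouse ELISA kit. Reduction is relative to Con A-only control, with CsA 1 μM as positive control.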

Mus musculus [3] = species: Mus musculus; assay: Toxicity in C57BL/6 mouse transplanted with trunk skin of BALB/c mouse assessed as mortality; type: organism-based; details: in vivo
Mus musculus [4] = assay: Immunosuppressive activity in C57BL/6 mouse transplanted with trunk skin of BALB/c mouse assessed as increase of allograft mean survival time at 50 umol/kg, sc (reference value: 11.25 +/- 1.83 days); type: functional
Th2 = assay: Immunosuppressive activity in Th2 cells assessed as reduction of IL-4 production; type: functional, cell-based
Th1 = assay: Immunosuppressive activity in Th1 cells assessed as reduction of IFNgamma production; type: functional, cell-based
Splenocyte [5] = assay: Immunosuppressive activity in BALB/c mouse splenocytes assessed as reduction in concanavalin-A-induced IFN-gamma production at 30 uM after 48 hrs by ELISA; type: functional; design: scale not given: the % may be the effect or the level left; outline: as §1
Splenocyte [6] = assay: Immunosuppressive activity in BALB/c mouse splenocytes assessed as reduction in concanavalin-A-induced IL4 production at 1 uM after 48 hrs by ELISA; type: functional; design: scale not given: the % may be the effect or the level left; outline: as §1
Splenocyte [7] = assay: Immunosuppressive activity in BALB/c mouse splenocytes assessed as reduction in concanavalin-A-induced IFN-gamma production at 1 uM after 48 hrs by ELISA; type: functional; design: scale not given: the % may be the effect or the level left; outline: as §1
[8] = Toxicity in subcutaneously dosed C57BL/6 mouse transplanted with trunk skin of BALB/c mouse; type: organism-based; details: in vivo, sc

With CCCCCCCCCCN1C[C@H](O)C(O)[C@@H](O)C1 as the compound, how does the inhibition at 30 µM [1] read?
Its inhibition at 30 µM is 57.2%.

What about the Activity (Splenocyte [2]) of the same compound?
Its Activity is 95.7%.

What about the Activity (Mus musculus [3]) of the same compound?
Its Activity is “Non-toxic”.

And the MST (Mus musculus [4])?
Its MST is 14.14 days.

What about the Activity (Th2) of the same compound?
The Activity was “Active”.

And the Activity (Th1)?
Its Activity is “Active”.

What about the Activity (Splenocyte [5]) of the same compound?
Its Activity is 78.1%.

For CCCCCCCCN1C[C@@H](O)[C@H](O)[C@@H](O)C1, which inhibition at 30 µM [1] is on record?
Its inhibition at 30 µM is 27.1%.

And the Activity (Splenocyte [2])?
The Activity was 8.7%.

What about the Activity (Th1) of the same compound?
Its Activity is “Active”.

What about the Activity (Splenocyte [5]) of the same compound?
Its Activity is 40.3%.

With CCCCCCCCCCN1C[C@H](O)[C@@H](O)[C@H](O)C1=O as the compound, how does the inhibition at 30 µM [1] read?
Its inhibition at 30 µM is < 40%.

Which inhibition at 30 µM [1] does the source give for CCCCCCCCCCN1C[C@@H](O)[C@@H](O)[C@H](O)C1=O here?
The inhibition at 30 µM was < 40%.

Which Activity (Splenocyte [6]) does the source give for C/C=C/C[C@@H](C)[C@@H](O)[C@H]1C(=O)N[C@@H](CC)C(=O)N(C)CC(=O)N(C)[C@@H](CC(C)C)C(=O)N[C@@H](C(C)C)C(=O)N(C)[C@@H](CC(C)C)C(=O)N[C@@H](C)C(=O)N[C@H](C)C(=O)N(C)[C@@H](CC(C)C)C(=O)N(C)[C@@H](CC(C)C)C(=O)N(C)[C@@H](C(C)C)C(=O)N1C [CYCLOSPORINE] here?
The Activity was 96.8%.

And the Activity (Splenocyte [7])?
The Activity was 97.1%.

Which inhibition at 30 µM [1] does the source give for CCCCCCCCCCN1C[C@H](O)[C@H](O)C1=O here?
The inhibition at 30 µM was < 40%.

Which inhibition at 30 µM [1] does the source give for CCCCCCCCCCN1C[C@@H](O)C(O)[C@H](O)C1 here?
Its inhibition at 30 µM is 59%.

What about the Activity (Splenocyte [2]) of the same compound?
Its Activity is 85.6%.

And the Activity (Mus musculus [3])?
The Activity was “Non-toxic”.

What about the MST (Mus musculus [4]) of the same compound?
The MST was 15.2 days.

And the Activity (Th2)?
Its Activity is “Active”.

And the Activity (Th1)?
Its Activity is “Active”.

What about the Activity (Splenocyte [5]) of the same compound?
Its Activity is 75%.

Which inhibition at 30 µM [1] does the source give for CCCCCCCCCCN1C[C@@H](O)[C@@H](O)C1 here?
The inhibition at 30 µM was 61%.

What about the LD50 [8] of the same compound?
Its LD50 is 392 mg/kg.

And the Activity (Splenocyte [2])?
Its Activity is 88.6%.

And the Activity (Mus musculus [3])?
The Activity was “Non-toxic”.

And the MST (Mus musculus [4])?
The MST was 15.6 days.

And the Activity (Th2)?
The Activity was “Active”.

What about the Activity (Th1) of the same compound?
Its Activity is “Active”.

What about the Activity (Splenocyte [5]) of the same compound?
Its Activity is 94.7%.

For CCCCCCCCCCN1C[C@@H](O)[C@H](O)[C@@H](O)C1, which inhibition at 30 µM [1] is on record?
Its inhibition at 30 µM is 45.9%.

And the Activity (Splenocyte [2])?
Its Activity is 60.9%.

And the Activity (Mus musculus [3])?
The Activity was “Non-toxic”.

And the MST (Mus musculus [4])?
Its MST is 14.71 days.

And the Activity (Th2)?
Its Activity is “Active”.

And the Activity (Th1)?
The Activity was “Active”.

And the Activity (Splenocyte [5])?
Its Activity is 89.1%.

For CCCCCCCCCCN1C[C@H](O)[C@@H](O)[C@@H](O)C1=O, which inhibition at 30 µM [1] is on record?
The inhibition at 30 µM was < 40%.
